The values below come from publication PMC6331221 (Biomaterials, 2018).

Assay [1] has as its system A2780 ovarian cancer cell line. The assay can be described thus: MTT cytotoxicity assay in A2780 cells. The class given is cell-based, human. The following applies: 72 h. The procedure, abridged:
(§1)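 Cells grown in RPMI1640 with 10% FBS and 1% penicillin-streptomycin, seeded at 3000 cells/well 24 h before treatment, then exposed to free or micelle-incorporated drug serially diluted in full medium for 72 h. MTT added for 4 h at 37°C, formazan dissolved in DMSO, absorbance read at 562 nm. Survival relative to untreated wells; six wells, mean ± standard deviation; IC50 from fitted curves.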
For orientation: Tetrazolium assays rely on reduction of a dye to a coloured formazan, in cell work by metabolically active cells.

The test system of assay [2] is A2780/CisR (cisplatin resistant) ovarian cancer cell line. The assay can be described thus: MTT cytotoxicity and combination index in A2780/CisR cells. The class given is cell-based, human. The conditions noted are these: 72 h. The procedure, abridged:
as §1

Assay [3] has as its system A2780/CisR ovarian cancer xenograft. The assay can be described thus: Anti-tumor efficacy in A2780/CisR ovarian cancer xenograft model. The conditions noted are these: q4d x 4, 20 mg/kg PTX and/or 20 mg/kg CP, cisplatin 3 mg/kg. The class given is in vivo, mice.
For assay [4], the system named is LCC-6-MDR orthotopic tumor. Briefly: Anti-tumor efficacy in orthotopic LCC-6-MDR breast cancer model. It is filed as in vivo, mice. The following applies: q4d x 4; 60 mg/kg PTX and/or 4.5 mg/kg C6CP, cisplatin 3 mg/kg.

Consider `N.N.[Cl][Pt][Cl]` [cisplatin], for which the IC50 (in general, the concentration that gives 50% inhibition) was 1.141 µg/mL in assay [1] and 10.88 µg/mL in assay [2]. Besides, the “effect on tumor growth” value in assay [3] is “small but significant effect by delaying the tumor growth”. The compound further came in with a median lifespan in assay [3] (untreated 10.5 days) of 14.5 days. In addition, the “antitumor effect” value in assay [4] is recorded as “considerable antitumor effect”.
